Columns and labels:
[1] = Displacement of [3H]epibatidine from Torpedo californica muscle-type nAChR after 90 mins by liquid scintillation counting; format: tissue-based, Tetronarce californica
Summary of the method: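 Torpedo californica electric organ membranes, homogenised and washed in HSS, 60−70 μg per sample. Incubated with (±)-[3H]epibatidine for 90 min at 22 °C; (−)-nicotine defined nonspecific binding. Filtered through PEI-soaked GF/B filters and counted by scintillation. […] Mean ± SEM of 3–5 experiments.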

[2] = target: T1, Muscarinic acetylcholine receptor M2 (Sus scrofa, UniProt P06199); test: Displacement of [3H]NMS from pig muscarinic M2 receptor after 120 mins by liquid scintillation counting
T1 sequence (P06199 whole entry): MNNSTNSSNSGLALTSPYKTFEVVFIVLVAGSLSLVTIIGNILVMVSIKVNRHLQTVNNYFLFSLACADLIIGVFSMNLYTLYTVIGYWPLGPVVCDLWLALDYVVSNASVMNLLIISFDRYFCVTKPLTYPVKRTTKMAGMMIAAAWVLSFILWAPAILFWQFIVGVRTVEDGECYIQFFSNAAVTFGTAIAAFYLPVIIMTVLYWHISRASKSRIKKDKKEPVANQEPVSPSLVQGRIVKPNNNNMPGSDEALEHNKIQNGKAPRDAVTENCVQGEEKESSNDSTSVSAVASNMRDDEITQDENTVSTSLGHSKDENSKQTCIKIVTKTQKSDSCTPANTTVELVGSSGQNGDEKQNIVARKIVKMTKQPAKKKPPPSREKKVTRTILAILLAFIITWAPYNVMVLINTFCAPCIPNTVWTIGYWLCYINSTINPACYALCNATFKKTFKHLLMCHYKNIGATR

[3] = target: T2, Neuronal acetylcholine receptor subunit alpha-7 (Homo sapiens, UniProt P36544); test: Antagonist activity at human alpha7 nAChR expressed in GH3 cells by Ca2+/Fluo-4 assay; format: cell-based
[4] = target: T2, Neuronal acetylcholine receptor subunit alpha-7; test: Ratio of toxiferine-I IC50 to compound IC50 for human alpha7 nAChR expressed in GH3 cells by Ca2+/Fluo-4 assay; format: cell-based

T2 sequence (P36544 whole entry): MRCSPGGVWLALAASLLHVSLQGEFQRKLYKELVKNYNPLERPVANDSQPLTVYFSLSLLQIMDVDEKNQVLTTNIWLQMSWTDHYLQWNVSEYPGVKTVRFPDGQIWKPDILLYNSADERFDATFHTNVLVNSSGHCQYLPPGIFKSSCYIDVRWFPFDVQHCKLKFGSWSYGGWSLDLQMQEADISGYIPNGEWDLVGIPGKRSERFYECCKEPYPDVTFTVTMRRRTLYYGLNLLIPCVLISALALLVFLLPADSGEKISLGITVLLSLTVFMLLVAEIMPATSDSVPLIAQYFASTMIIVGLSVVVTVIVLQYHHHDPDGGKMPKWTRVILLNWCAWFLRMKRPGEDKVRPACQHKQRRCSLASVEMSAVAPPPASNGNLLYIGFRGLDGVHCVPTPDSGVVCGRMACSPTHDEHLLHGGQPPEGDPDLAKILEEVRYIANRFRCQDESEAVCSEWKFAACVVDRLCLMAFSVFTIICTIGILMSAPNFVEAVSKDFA

SMILES | Ki [1] [nM] | EC50 [2] [nM] | IC50 ([3]; read-out: IC50) [nM] | IC50 ([3]; read-out: pIC50 (converted)) [nM] | Ratio IC50 [4]
C=CC[N@@+]12CC[C@@]34c5ccccc5N5/C=C6/[C@H]7C[C@H]8[C@@]9(CC[N@@+]8(CC=C)C/C7=C/CO)c7ccccc7N(/C=C(/[C@@H](C[C@@H]31)/C(=C\CO)C2)[C@H]54)[C@@H]69 [ALCURONIUM] | 234 | 2 | – | – | –
C[N+]12CC[C@@]34c5ccccc5N5/C=C6/[C@H]7C[C@H]8[C@@]9(CC[N+]8(C)C/C7=C/CO)c7ccccc7N(/C=C(/[C@@H](C[C@@H]31)/C(=C\CO)C2)[C@H]54)[C@@H]69 (some centres not stated) | 14 | 96 | – | – | –
C[N+]12CC[C@@]34c5ccccc5N5[C@@H]6OC=C7C[N+]8(C)CC[C@]9%10c%11ccccc%11N([C@@H]%11OCC=C(C1)[C@H](C[C@@H]32)[C@@H]%11[C@H]54)[C@H]9[C@H]6[C@H]7C[C@@H]%108 (some centres not stated) | 5200 | 8 | – | – | –
CC[C@@H]1C[N+]2(Cc3ccc([N+](=O)[O-])cc3)CC[C@@]34c5ccccc5N5/C=C6/[C@H]7C[C@H]8[C@@]9(CC[N+]8(Cc8ccc([N+](=O)[O-])cc8)C[C@H]7CC)c7ccccc7N(/C=C(/[C@H]1C[C@@H]32)[C@H]54)[C@@H]69 (some centres not stated) | 81.9 | 49 | 21000 | 21400 | –
C=CC[N+]12CC[C@@]34c5ccccc5N5/C=C6/[C@H]7C[C@H]8[C@@]9(CC[N+]8(CC=C)C[C@H]7CC)c7ccccc7N(/C=C(/[C@@H](C[C@@H]31)[C@H](CC)C2)[C@H]54)[C@@H]69 (some centres not stated) | 75.1 | 36 | – | – | –
C=CC[N+]12CC[C@@]34c5ccccc5N5[C@@H]6OC=C7C[N+]8(CC=C)CC[C@]9%10c%11ccccc%11N([C@@H]%11OCC=C(C1)[C@H](C[C@@H]32)[C@@H]%11[C@H]54)[C@H]9[C@H]6[C@H]7C[C@@H]%108 (some centres not stated) | 1500 | 11 | – | – | –
CC[C@@H]1CN2CC[C@@]34c5ccccc5N5/C=C6/[C@H]7C[C@@H]8N(CC[C@@]89c8ccccc8N(/C=C(/[C@H]1C[C@H]23)[C@H]54)[C@@H]69)C[C@H]7CCO | 390 | 410 | 2200 | 2340 | –
C1=C2CN3CC[C@]45c6ccccc6N6[C@@H]7OCC=C8CN9CC[C@]%10%11c%12ccccc%12N([C@H](OC1)[C@@H]([C@H]64)[C@H]2C[C@H]35)[C@H]%10[C@H]7[C@H]8C[C@H]9%11 [CARACURINE V] | > 100000 | 436 | – | – | –
CC[C@@H]1C[N+]2(C)CC[C@@]34c5ccccc5N5/C=C6/[C@H]7C[C@H]8[C@@]9(CC[N+]8(C)C[C@H]7CCO)c7ccccc7N(/C=C(/[C@H]1C[C@@H]32)[C@H]54)[C@@H]69 (some centres not stated) | 455 | 320 | 590 | 603 | 10
CC[C@@H]1C[N+]2(Cc3ccc([N+](=O)[O-])cc3)CC[C@@]34c5ccccc5N5/C=C6/[C@H]7C[C@H]8[C@@]9(CC[N+]8(Cc8ccc([N+](=O)[O-])cc8)C[C@H]7CCO)c7ccccc7N(/C=C(/[C@H]1C[C@@H]32)[C@H]54)[C@@H]69 (some centres not stated) | 290 | 32 | 4200 | 4170 | –
CC[C@@H]1CN2CC[C@@]34c5ccccc5N5/C=C6/[C@H]7C[C@@H]8N(CC[C@@]89c8ccccc8N(/C=C(/[C@H]1C[C@H]23)[C@H]54)[C@@H]69)C[C@H]7CC | 669 | 500 | 3300 | 3310 | –
CC[C@@H]1C[N+]2(C)CC[C@@]34c5ccccc5N5/C=C6/[C@H]7C[C@H]8[C@@]9(CC[N+]8(C)C[C@H]7CC)c7ccccc7N(/C=C(/[C@H]1C[C@@H]32)[C@H]54)[C@@H]69 (some centres not stated) | 150 | 260 | 820 | 813 | 10
C=CC[N+]12CC[C@@]34c5ccccc5N5/C=C6/[C@H]7C[C@H]8[C@@]9(CC[N+]8(CC=C)C[C@H]7CCO)c7ccccc7N(/C=C(/[C@@H](C[C@@H]31)[C@H](CC)C2)[C@H]54)[C@@H]69 (some centres not stated) | 250 | 12 | 3100 | 3160 | –
